Source: ChEMBL document CHEMBL3612059, “Synthesis of 1,2-benzisoxazole tethered 1,2,3-triazoles that exhibit anticancer activity in acute myeloid leukemia cell lines by inhibiting histone deacetylases, and inducing p21 and tubulin acetylation” (Bioorg Med Chem, 2015)
Active and inactive are the calls of the source. No cut-off for these calls is given here.

Experiments:
MV4-11 [1] = test: Upregulation of p21 protein expression in human MV4-11 cells by Western blot analysis; type: functional, cell-based
MV4-11 [2] = test: Effect on total histone H3 protein expression in human MV4-11 cells by Western blot analysis; type: ADME, cell-based
Outline: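 Histones acid-extracted from MV4-11 cells: Triton/EDTA buffer lysis, NaCl wash, then 0.24 M H₂SO₄ final on ice for 2 h and acetone precipitation. Protein measured by Bradford. 0.5 µg loaded on 4-20 % gradient gels and transferred to PVDF. Anti-histone H3 probed as loading control alongside anti-acetyl-H3 (1:1000 in 5 % milk, overnight, 4 °C); HRP secondary 1 h, ECL detection.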

MOLM-14 = test: Cell cycle arrest in human MOLM14 cells assessed as accumulation at sub-G1 phase after 72 hrs by propidium iodide staining-based flow cytometric analysis; type: functional
Outline: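 Cells in RPMI with 10 % FBS at 37 °C, 5 % CO₂; treated up to 72 h, washed in cold PBS, fixed in -20 °C-precooled 70 % ethanol at 4 °C. Stained with 50 µg/ml PI, 1 % Triton X-100 and 20 µg/ml RNase A in PBS, 30 min, 37 °C, dark. Cell-cycle phases read by flow cytometry; three independent experiments, mean ± SD.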

MOLM-13 (Homo sapiens) [3] = test: Cytotoxicity against human MOLM13 cells assessed as cell viability measured at 96 hrs by MTT assay; details: MOLM-13, 96 h
MOLM-13 (Homo sapiens) [4] = test: Induction of apoptosis in human MOLM13 cells assessed as necrotic cells at 5 uM after 72 hrs by Annexin V-FITC/propidium iodide staining-based flow cytometric analysis (reference value: 3%)
MOLM-13 (Homo sapiens) [5] = test: Induction of apoptosis in human MOLM13 cells assessed as early apoptotic cells at 2.5 uM after 72 hrs by Annexin V-FITC/propidium iodide staining-based flow cytometric analysis (reference value: 11%)

**Q.** What does the source list for `c1ccc(Oc2ccc(-c3cn(-c4noc5ccccc45)nn3)cc2)cc1`?
**A.** Activity (MV4-11 [1]): Active; Activity (MV4-11 [2]): Non-toxic; Activity (MOLM-14): Active; IC50 (MOLM-13 (Homo sapiens) [3]): 1 µM; Activity (MOLM-13 (Homo sapiens) [4]): 18%; Activity (MOLM-13 (Homo sapiens) [5]): 15%
